# Compounds with a hit are over-represented: about 4% of the library has one in this group of screens.
# SENP1 inh: inhibitors of human SENP1 SUMO protease catalytic domain | AID 624204 | inhibition, % at 10 µM | Q9P0U3 | 360,000 tested, 0.21% active | recombinant SENP1 catalytic domain, CyPet-SUMO1-YPet FRET cleavage;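 active = inhibition at least 30% at 10 µM, raw YFP signal under a set limit, fluorescence ratio 0.5 to 1.5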;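 also: 0% = enzyme with DMSO and 100% = no enzyme wells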
#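 system = hSENP1 catalytic domain, recombinant | reagent = SFCypet-SUMO1-SFYpet substrate at 25 nM | doses = one dose per compound, 10 µM, 0.5% DMSO | incubation = enzyme reaction for 50 min at room temperature, dark | measured by = FRET, CFP and YFP emission | controls = no-enzyme low, enzyme-DMSO high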
# NR3A LBD binder: NR3A (human) ligand-binding domain modulation. NR3A LBD differential scanning fluorimetry, Tm shift; 0% = protein alone, 100% = glycine-bound protein. Tm shift relative to glycine control, % at 25 µM. 340,000 tested, 2.5% active;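 active = melting temperature shift of at least 10% of the positive control shift, at one fixed dose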
# FAS TE block: blocks the thioesterase domain of human fatty acid synthase; P49327; recombinant FAS-TE, OMFH fluorogenic substrate, fluorescence endpoint; inhibition, % at 15 µM; 360,000 tested, 0.67% active;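 active = compounds whose normalised, plate-corrected inhibition of enzyme fluorescence in the single-dose primary screen is 50% or more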;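 also: 0% = DMSO with enzyme and 100% = substrate without enzyme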
# Target sequence (P49327 whole entry, looked up, the tested form may be a part): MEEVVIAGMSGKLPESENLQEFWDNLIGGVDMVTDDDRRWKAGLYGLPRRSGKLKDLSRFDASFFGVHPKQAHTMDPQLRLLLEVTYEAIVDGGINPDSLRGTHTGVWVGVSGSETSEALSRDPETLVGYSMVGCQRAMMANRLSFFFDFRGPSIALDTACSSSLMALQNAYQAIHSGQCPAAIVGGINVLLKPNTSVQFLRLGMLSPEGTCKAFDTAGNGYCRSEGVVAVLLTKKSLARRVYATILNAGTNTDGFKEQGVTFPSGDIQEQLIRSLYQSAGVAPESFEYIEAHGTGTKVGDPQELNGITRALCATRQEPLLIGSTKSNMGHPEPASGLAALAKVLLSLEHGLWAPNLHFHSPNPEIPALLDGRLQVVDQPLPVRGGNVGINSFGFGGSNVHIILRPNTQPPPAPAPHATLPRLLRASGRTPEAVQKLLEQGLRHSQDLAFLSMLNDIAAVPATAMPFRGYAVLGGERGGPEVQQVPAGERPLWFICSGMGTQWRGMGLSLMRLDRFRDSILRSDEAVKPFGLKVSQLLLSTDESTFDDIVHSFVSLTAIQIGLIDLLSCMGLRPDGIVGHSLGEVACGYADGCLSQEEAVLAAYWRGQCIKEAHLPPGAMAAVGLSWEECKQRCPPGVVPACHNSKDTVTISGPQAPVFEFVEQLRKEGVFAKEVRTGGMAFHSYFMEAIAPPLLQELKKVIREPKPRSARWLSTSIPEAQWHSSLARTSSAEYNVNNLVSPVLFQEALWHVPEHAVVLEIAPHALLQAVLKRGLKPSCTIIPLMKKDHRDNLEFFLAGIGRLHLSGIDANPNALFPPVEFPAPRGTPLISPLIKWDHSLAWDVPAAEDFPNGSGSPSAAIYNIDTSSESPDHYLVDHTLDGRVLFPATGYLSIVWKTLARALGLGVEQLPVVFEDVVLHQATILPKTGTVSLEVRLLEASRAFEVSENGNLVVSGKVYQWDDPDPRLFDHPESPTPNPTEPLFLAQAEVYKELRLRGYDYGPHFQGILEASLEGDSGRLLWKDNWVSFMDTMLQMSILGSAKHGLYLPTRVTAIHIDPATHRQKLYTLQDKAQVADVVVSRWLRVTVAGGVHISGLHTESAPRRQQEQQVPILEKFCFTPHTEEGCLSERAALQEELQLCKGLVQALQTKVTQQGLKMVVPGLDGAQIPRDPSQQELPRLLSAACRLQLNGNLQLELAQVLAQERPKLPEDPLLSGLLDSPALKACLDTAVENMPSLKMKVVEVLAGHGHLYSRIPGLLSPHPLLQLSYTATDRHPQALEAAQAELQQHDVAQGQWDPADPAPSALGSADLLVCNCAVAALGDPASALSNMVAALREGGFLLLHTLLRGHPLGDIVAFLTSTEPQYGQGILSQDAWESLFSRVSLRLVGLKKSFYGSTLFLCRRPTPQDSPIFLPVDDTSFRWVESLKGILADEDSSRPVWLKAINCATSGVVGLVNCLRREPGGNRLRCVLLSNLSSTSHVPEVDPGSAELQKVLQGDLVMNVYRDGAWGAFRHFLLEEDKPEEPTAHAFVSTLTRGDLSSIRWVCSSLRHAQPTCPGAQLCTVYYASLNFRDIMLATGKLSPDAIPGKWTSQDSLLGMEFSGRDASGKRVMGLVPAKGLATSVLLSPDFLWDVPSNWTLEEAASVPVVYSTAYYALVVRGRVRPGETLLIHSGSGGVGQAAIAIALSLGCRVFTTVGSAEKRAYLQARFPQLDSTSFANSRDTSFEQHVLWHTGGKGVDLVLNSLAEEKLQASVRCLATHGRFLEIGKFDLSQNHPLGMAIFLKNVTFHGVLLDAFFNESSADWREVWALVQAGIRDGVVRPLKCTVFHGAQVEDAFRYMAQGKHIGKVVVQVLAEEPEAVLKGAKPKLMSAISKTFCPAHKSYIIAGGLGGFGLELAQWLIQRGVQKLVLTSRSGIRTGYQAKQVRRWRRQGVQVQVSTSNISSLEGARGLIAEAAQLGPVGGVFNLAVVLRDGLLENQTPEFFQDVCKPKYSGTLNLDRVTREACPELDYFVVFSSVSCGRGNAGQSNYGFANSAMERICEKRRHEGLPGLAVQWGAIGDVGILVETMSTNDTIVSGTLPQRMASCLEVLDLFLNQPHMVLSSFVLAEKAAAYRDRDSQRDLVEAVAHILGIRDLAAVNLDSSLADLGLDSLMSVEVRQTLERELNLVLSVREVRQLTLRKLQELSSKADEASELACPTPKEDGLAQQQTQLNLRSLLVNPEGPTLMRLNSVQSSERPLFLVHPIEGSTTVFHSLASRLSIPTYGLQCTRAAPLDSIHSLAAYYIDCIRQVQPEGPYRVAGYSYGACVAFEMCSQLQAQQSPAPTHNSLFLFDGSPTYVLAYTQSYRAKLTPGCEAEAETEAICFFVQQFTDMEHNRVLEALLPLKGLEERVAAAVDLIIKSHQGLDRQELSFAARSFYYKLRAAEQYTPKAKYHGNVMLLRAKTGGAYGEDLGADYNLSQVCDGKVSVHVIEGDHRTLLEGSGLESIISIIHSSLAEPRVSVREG
# iPSC survival up: hiPSC single-cell survival enhancement | 360,000 tested, 0.044% active | survival enhancement, % at 20 µM | ATPlite luminescence; 100% = ROCK inhibitor wells, 0% = DMSO; in the data active = survival enhancement above about 18%;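 also: cells exposed to compounds for 16 hours before the ATP read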
# Arrestin-AP2 inh: human beta-arrestin and AP2 interaction inhibition; FITC-arrestin peptide / GST-AP2 beads, flow cytometry; AP2 beta2 appendage carries R879A mutation; inhibition, % at 10 µM; 340,000 tested, 0.31% active;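 active = inhibition above a set limit, near 3 SD of compounds lacking own fluorescence, cut at about 54% in these data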;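 also: plate controls were DMSO wells for no effect and 5 µM unlabelled arrestin peptide for full effect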
#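 System: GST-AP2 R879A glutathione beads. Medium: PBS with 0.05% Tween 20 and 0.1% BSA. Also added: FITC-arrestin peptide, 50 nM. Incubation: 12 min plus 1 h, RT. Measured by: high-throughput flow cytometry of beads, ex 488, em 535 nm. Evaluation: percent drop in bead-associated FITC signal.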
# H9c2 protect: protects H9c2 cardiomyocytes from peroxide injury. H2O2 injury protection, ATPLite, 2 h. protection from H2O2 cell death, % at 20 µM. 360,000 tested, 0.63% active;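 active = compounds giving at least 50% protection of heart cells from peroxide-induced death in the single-dose screen, raw or plate-pattern-corrected value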;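 also: 0% = DMSO wells with peroxide and 100% = DMSO wells without peroxide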
# Starred values were filed as active, the others as inactive; . = no result shown.
SMILES,SENP1 inh,NR3A LBD binder,FAS TE block,iPSC survival up,Arrestin-AP2 inh,H9c2 protect
COc1cccc(-c2cnc(C(O)c3ccc(C)c(F)c3)[nH]2)c1 (centres undefined),-1.3,.,1.0,4.0,.,-15.5
Cc1c(O)c(CN2CCCCC2)cc2c1oc(=O)c1ccccc12,7.2,-1.6,-1.5,0.7,3.7,51.6*
O=C1NC[C@H](CCCCN2C[C@H](Cc3ccc(O)cc3)N(CC3CCCCC3)C(=O)C2=O)N(Cc2ccccc2)C1=O,3.0,.,-3.7,1.0,.,.
COc1ccc2c(CC(=O)OCC(=O)c3ccccc3OC)coc2c1,0.7,-0.6,18.5,-0.1,-12.9,-0.1
CC(C)c1nc(SCC(=O)Nc2ccc([N+](=O)[O-])cc2Br)n[nH]1,0.7,10.7*,13.0,-0.7,-29.9,-10.4
CC1(C(=O)NS(=O)(=O)c2ccccc2Cl)CCN1C(=O)COc1ccc(Cl)cc1 (centres undefined),1.4,.,-9.7,-1.5,.,10.3
CC1(C)CC(=O)C=C(NC2CCCCCC2)C1,-3.0,10.7*,-6.0,2.2,9.9,-5.7
CC(C)C[C@@H](CN1CCCC1CN1C(=S)NC[C@@H]1Cc1ccc(O)cc1)N1C[C@H](Cc2ccc(O)cc2)N(CC2CCCCCC2)C1=S (some centres undefined),2.4,35.8*,-110.2,-2.8,-17.7,-39.3
C=CCn1c(SCC(=O)NC2CCCC2)nc2ccccc21,3.5,.,-6.8,-0.5,.,-4.2
CC(=O)c1ccc(N2CCN(S(=O)(=O)c3ccc4c(c3)CC(C)N4C(=O)C3CC3)CC2)cc1 (centres undefined),1.8,0.0,24.7,-0.1,4.6,-15.3
Cn1cc(CN2CCC(C(=O)NC(c3ccc(F)cc3)c3ccc4ccccc4n3)CC2)c2ccccc21 (centres undefined),2.3,.,0.7,-4.0,.,-29.4
CC(=O)Nc1ccc(S(=O)(=O)Nc2nc3ccc([N+](=O)[O-])cc3s2)cc1,-74.0,15.7*,10.9,-0.9,-4.2,9.3
CCCN1CCN(CCCNC(=O)c2ccc3c(c2)NC(=O)c2ccccc2S3)CC1,-2.0,41.6*,-3.7,0.0,-4.8,-0.8
Nc1nc(N)c2cc(CNc3ccc(Cl)c(Cl)c3)ccc2n1,0.4,.,8.3,-2.0,.,-11.8
Cc1ccc(C)c(S(=O)(=O)c2c(N)n(/N=C/c3ccco3)c3nc4ccccc4nc23)c1,-12.4,36.1*,38.6,0.6,12.2,-1.1
Cc1ccc(NS(=O)(=O)c2cc(NC(=O)c3ccc4c(c3)NC(=O)CS4)ccc2Cl)c(C)c1,1.7,15.7*,39.0,0.0,4.5,-0.2
Cn1c2ccccc2c2nnc(SCC(N)=O)nc21,-0.5,4.3,-9.7,-0.8,9.1,0.0
COc1ccc(NC(=O)Nc2ccc3nonc3c2)cc1,1.5,18.7*,11.3,-0.4,5.6,0.8
CCC(c1nnnn1-c1ccc2c(c1)OCCO2)N1CCN(c2ccccc2OC)CC1 (centres undefined),2.0,.,6.7,0.7,.,.
O=S(=O)(c1ccc(F)c(Cl)c1)N1CCN(C/C=C/c2ccccc2)CC1,-1.9,-3.0,24.9,0.0,1.5,-11.4
CC(=O)c1ccc(NC(=O)C2CCN(S(=O)(=O)c3ccc4c(c3)N(C(C)=O)CCO4)CC2)cc1,1.7,19.2*,-3.4,-0.6,-6.0,11.2
CCOCCn1ccc2c(OCC(=O)Nc3ccc(OC)cc3OC)cccc2c1=O,0.7,4.9,7.1,0.1,0.2,11.5
Nc1cccc(C(=O)OCC(=O)Nc2cccc3c2C(=O)c2ccccc2C3=O)c1,32.6*,33.3*,-19.0,1.9,33.8,6.7
O=C(/C=C/c1cccc(C(F)(F)F)c1)Nc1cccc(C(F)(F)F)c1,-0.9,13.8*,34.7,-0.8,3.5,-20.1
CCOc1cc(C=C2C(=O)c3ccccc3C2=O)ccc1OCC(=O)Nc1ccc(C)cc1,0.3,13.7*,-5.2,-0.5,32.9,3.4
COc1ccccc1C(=O)Nc1ccccn1,-1.9,0.9,-3.1,-1.0,0.9,-6.6
CCNS(=O)(=O)c1ccc(CCC(=O)Nc2ccc3c(c2)OCO3)cc1,1.5,0.7,-2.2,-0.8,-1.2,-1.5
COc1ccc(NC(=O)Nc2sc(=S)n(C)c2C)cc1,4.2,23.9*,0.4,-0.7,.,3.8
